Values joined by “and” are separate entries in the source; they are usually repeats but may differ in a detail not shown here. Identical values can stand only once.
Experiments:
HEK-293T = test: Multiplex assay against HEK293T; type: toxicity, cell-based; settings: human, number of replicates 2
How it was run: (§1)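 With compound added, live cells were imaged on a CQ1 microscope at 37°C and 5% CO2; staining with Hoechst33342, BioTracker Green Microtubule Cytoskeleton Dye, MitoTracker Red and Annexin V Alexa Fluor 680 had been done at seeding. The CellPathfinder machine-learning gating scheme split cells into Hoechst high-intensity objects or normal cells, normal cells into healthy, pyknosed or fragmented nuclei, and pyknosed cells into mitotic or apoptotic. The tubulin, mitochondrial-mass and membrane-permeability phenotypes are per cents of healthy-nucleus cells.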

U2OS = test: Multiplex assay against U2OS; type: toxicity, cell-based; settings: human, number of replicates 2; how it was run: as §1
[1] = 24 h, 1 µM, compound concentration 1 uM
[2] = 24 h, 10 µM, compound concentration 10 uM
[3] = 48 h, 1 µM, compound concentration 1 uM
[4] = 48 h, 10 µM, compound concentration 10 uM
[5] = 12 h, 1 µM, compound concentration 1 uM
[6] = 12 h, 10 µM, compound concentration 10 uM

N[C@@H]1c2cccnc2[C@H](OC(=O)N2CCC(n3c(=O)[nH]c4ncccc43)CC2)CC[C@H]1c1cccc(F)c1F [RIMEGEPANT]
Population Pyknosed Nuclei (%) (HEK-293T; [1]): 17% and 7%
Population Tubulin-Different-Phenotype (%) (HEK-293T; [1]): 18% and 20%
Total Cell Count (HEK-293T; [1]): 820 and 1035
Population Apoptotic (%) (HEK-293T; [2]): 48% and 36%
Population Fragmented Nuclei (%) (HEK-293T; [2]): 9% and 8%
Population Healthy Nuclei (%) (HEK-293T; [2]): 84% and 83%
Population Hoechst High Intensity Objects (%) (HEK-293T; [2]): 8%
Population Membrane Permeable-Phenotype (%) (HEK-293T; [2]): 5% and 2%
Population Mitotic Cells (%) (HEK-293T; [2]): 51% and 63%
Population Normal (%) (HEK-293T; [2]): 91%
Population Pyknosed Nuclei (%) (HEK-293T; [2]): 6% and 7%
Population Tubulin-Different-Phenotype (%) (HEK-293T; [2]): 91% and 67%
Total Cell Count (HEK-293T; [2]): 709 and 978
Population Apoptotic (%) (HEK-293T; [3]): 26% and 9%
Population Fragmented Nuclei (%) (HEK-293T; [3]): 12% and 16%
Population Healthy Nuclei (%) (HEK-293T; [3]): 82% and 80%
Population Hoechst High Intensity Objects (%) (HEK-293T; [3]): 7% and 8%
Population Membrane Permeable-Phenotype (%) (HEK-293T; [3]): 4% and 5%
Population Mitochondria Different-Phenotype (%) (HEK-293T; [3]): 0%
Population Mitotic Cells (%) (HEK-293T; [3]): 73% and 90%
Population Normal (%) (HEK-293T; [3]): 92% and 91%
Population Pyknosed Nuclei (%) (HEK-293T; [3]): 4% and 2%
Population Tubulin-Different-Phenotype (%) (HEK-293T; [3]): 7% and 8%
Total Cell Count (HEK-293T; [3]): 2054 and 2768
Population Apoptotic (%) (HEK-293T; [4]): 34% and 14%
Population Fragmented Nuclei (%) (HEK-293T; [4]): 14%
Population Healthy Nuclei (%) (HEK-293T; [4]): 82%
Population Hoechst High Intensity Objects (%) (HEK-293T; [4]): 8% and 10%
Population Membrane Permeable-Phenotype (%) (HEK-293T; [4]): 6%
Population Mitochondria Different-Phenotype (%) (HEK-293T; [4]): 9% and 1%
Population Mitotic Cells (%) (HEK-293T; [4]): 65% and 85%
Population Normal (%) (HEK-293T; [4]): 91% and 89%
Population Pyknosed Nuclei (%) (HEK-293T; [4]): 2% and 3%
Population Tubulin-Different-Phenotype (%) (HEK-293T; [4]): 83% and 44%
Total Cell Count (HEK-293T; [4]): 1243 and 2004
Population Apoptotic (%) (U2OS; [5]): 40% and 54%
Population Fragmented Nuclei (%) (U2OS; [5]): 11% and 5%
Population Healthy Nuclei (%) (U2OS; [5]): 79% and 84%
Population Hoechst High Intensity Objects (%) (U2OS; [5]): 0%
Population Membrane Permeable-Phenotype (%) (U2OS; [5]): 0% and 4%
Population Mitochondria Different-Phenotype (%) (U2OS; [5]): 0% and 1%
Population Mitotic Cells (%) (U2OS; [5]): 60% and 45%
Population Normal (%) (U2OS; [5]): 100%
Population Pyknosed Nuclei (%) (U2OS; [5]): 9%
Population Tubulin-Different-Phenotype (%) (U2OS; [5]): 90% and 65%
Population Apoptotic (%) (U2OS; [6]): 60% and 51%
Population Fragmented Nuclei (%) (U2OS; [6]): 0% and 5%
Population Healthy Nuclei (%) (U2OS; [6]): 88% and 83%
Population Hoechst High Intensity Objects (%) (U2OS; [6]): 0%
Population Membrane Permeable-Phenotype (%) (U2OS; [6]): 0% and 8%
Population Mitochondria Different-Phenotype (%) (U2OS; [6]): 8% and 11%
Population Mitotic Cells (%) (U2OS; [6]): 40% and 48%
Population Normal (%) (U2OS; [6]): 100%
Population Pyknosed Nuclei (%) (U2OS; [6]): 11% and 10%
Population Tubulin-Different-Phenotype (%) (U2OS; [6]): 37% and 34%
Population Apoptotic (%) (U2OS; [1]): 50% and 57%
Population Fragmented Nuclei (%) (U2OS; [1]): 7% and 3%
Population Healthy Nuclei (%) (U2OS; [1]): 82% and 86%
Population Hoechst High Intensity Objects (%) (U2OS; [1]): 0%
Population Membrane Permeable-Phenotype (%) (U2OS; [1]): 2% and 4%
Population Mitochondria Different-Phenotype (%) (U2OS; [1]): 0% and 2%
Population Mitotic Cells (%) (U2OS; [1]): 50% and 42%
Population Normal (%) (U2OS; [1]): 100%
Population Pyknosed Nuclei (%) (U2OS; [1]): 10% and 9%
Population Tubulin-Different-Phenotype (%) (U2OS; [1]): 87% and 71%
Population Apoptotic (%) (U2OS; [2]): 66% and 76%
Population Fragmented Nuclei (%) (U2OS; [2]): 8% and 3%
Population Healthy Nuclei (%) (U2OS; [2]): 79% and 89%
Population Hoechst High Intensity Objects (%) (U2OS; [2]): 0%
Population Membrane Permeable-Phenotype (%) (U2OS; [2]): 0% and 6%
Population Mitochondria Different-Phenotype (%) (U2OS; [2]): 10% and 16%
Population Mitotic Cells (%) (U2OS; [2]): 33% and 24%
Population Normal (%) (U2OS; [2]): 100%
Population Pyknosed Nuclei (%) (U2OS; [2]): 12% and 6%
Population Tubulin-Different-Phenotype (%) (U2OS; [2]): 28% and 27%
Population Apoptotic (%) (U2OS; [3]): 61% and 62%
Population Fragmented Nuclei (%) (U2OS; [3]): 8% and 3%
Population Healthy Nuclei (%) (U2OS; [3]): 77% and 89%
Population Hoechst High Intensity Objects (%) (U2OS; [3]): 0%
Population Membrane Permeable-Phenotype (%) (U2OS; [3]): 1%
Population Mitochondria Different-Phenotype (%) (U2OS; [3]): 2% and 1%
Population Mitotic Cells (%) (U2OS; [3]): 38% and 37%
Population Normal (%) (U2OS; [3]): 100%
Population Pyknosed Nuclei (%) (U2OS; [3]): 14% and 7%
Population Tubulin-Different-Phenotype (%) (U2OS; [3]): 94% and 84%
Population Apoptotic (%) (U2OS; [4]): 53% and 70%
Population Fragmented Nuclei (%) (U2OS; [4]): 3%
Population Healthy Nuclei (%) (U2OS; [4]): 73% and 86%
Population Hoechst High Intensity Objects (%) (U2OS; [4]): 0%
Population Membrane Permeable-Phenotype (%) (U2OS; [4]): 4% and 3%
Population Mitochondria Different-Phenotype (%) (U2OS; [4]): 2% and 9%
Population Mitotic Cells (%) (U2OS; [4]): 46% and 29%
Population Normal (%) (U2OS; [4]): 100%
Population Pyknosed Nuclei (%) (U2OS; [4]): 22% and 9%
Population Tubulin-Different-Phenotype (%) (U2OS; [4]): 30% and 33%
